# Experiments:
# Mus musculus [1] = assay: Inhibition of sc implanted syngeneic colon 38 carcinoma by ip administration at 5 mg/kg on 1, 3, 5, 7, 9 days measured as inhibition ratio; assay type: functional; settings: route subcutaneous
# Procedure, shortened: (§1)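 Tumor homogenate (70 mg) implanted into the axillary region of female BDF1 mice. Drug dissolved in 0.9% NaCl and diluted with saline just before use, then given ip on days 1, 3, 5, 7 and 9. Tumor length and width were measured by caliper on day 20 after inoculation and converted to estimated weight. Result reported as treated vs control tumor weight, T/C %.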
# Mus musculus [2] = assay: Effect on ip implanted syngeneic B16 melanoma by ip administration for 9 days at 2.5 mg/kg was measured as increase in mean life span; settings: 216 h
# Mus musculus [3] = assay: Antitumor activity against ip implanted syngeneic P388 leukemia in mouse after ip administration of 5 mg/kg for 5 days expressed as increase in mean life span; assay type: functional; settings: 120 h, route intraperitoneal
# Procedure, shortened: (§2)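 Saline-dissolved drug was given ip daily for 5 consecutive days, beginning 24 h post-transplant. ILS % was calculated from treated vs control mean survival time over an 80-day observation period.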
# Mus musculus [4] = assay: Antitumor activity against ip implanted L1210 leukemia in mouse after ip administration of 5 mg/kg for 5 days expressed as increase in mean life span; assay type: functional; settings: Mus musculus, L1210, ip, 120 h, route intraperitoneal
# Procedure, shortened: (§3)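 Drug was dissolved in 0.9% NaCl, diluted just before use and given ip once daily for 5 consecutive days, starting 24 h after transplant. ILS % = mean survival time of treated vs control mice, observed for 80 days.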
# Mus musculus [5] = assay: Number of survivors out of 6 ip implanted P388 leukemia in mouse after iv administration of 16 mg/kg after 80 days
# Mus musculus [6] = assay: Effect on ip implanted syngeneic B16 melanoma by ip administration for 9 days at 10 mg/kg was measured as increase in mean life span; settings: 216 h
# Mus musculus [7] = assay: Number of survivors out of 6 ip implanted EAC leukemia mouse tested after 80 days at 20 mg/kg; assay type: functional; settings: route intraperitoneal
# Procedure, shortened: (§4)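 Drug dissolved and diluted in saline just before use, given ip for 5 consecutive days starting 24 h after implant. Six mice per dose. Survivors counted at 80 days; ILS % taken from mean survival time of treated vs control mice.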
# Mus musculus [8] = assay: Number of survivors out of 6 ip implanted sarcoma 180 leukemia mouse tested after 80 days at 40 mg/kg; assay type: functional; settings: route intraperitoneal; procedure, shortened: as §4
# Mus musculus [9] = assay: Effect on ip implanted EAC by ip administration for 5 days at 5 mg/kg was measured as increase in mean life span; assay type: functional; settings: 120 h, route intraperitoneal
# Procedure, shortened: (§5)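 Drug in 0.9% NaCl was given ip for 5 consecutive days from 24 h after inoculation. ILS % came from treated vs control mean survival time, followed for 80 days.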
# Mus musculus [10] = assay: Number of survivors out of 6 ip implanted L1210 leukemia in mouse after ip administration of 20 mg/kg after 80 days; assay type: functional; settings: route intraperitoneal
# Procedure, shortened: (§6)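 Female BDF1 mice implanted ip with ascitic fluid holding 10^5 L1210 cells. Saline-dissolved drug given ip daily on days 1-5, starting 24 h after implant. Six mice per dose group, followed 80 days. Survivors/total counted at day 80; ILS % from mean survival time vs controls.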
# Mus musculus [11] = assay: Inhibition of sc implanted syngeneic colon 38 carcinoma by ip administration at 20 mg/kg on 1, 3, 5, 7, 9 days measured as inhibition ratio; assay type: functional; settings: route subcutaneous; procedure, shortened: as §1
# Mus musculus [12] = assay: Effect on ip implanted sarcoma 180 by ip administration for 5 days at 10 mg/kg was measured as increase in mean life span; assay type: functional; settings: Sarcoma-180, ip, 120 h, route intraperitoneal
# Procedure, shortened: (§7)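 Saline-dissolved drug was dosed ip daily for 5 consecutive days starting 24 h later. Readout was ILS % (mean survival time of treated vs control) over an 80-day observation.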
# Mus musculus [13] = assay: Number of survivors out of 6 ip implanted EAC leukemia mouse tested after 80 days at 10 mg/kg; assay type: functional; settings: route intraperitoneal; procedure, shortened: as §4
# Mus musculus [14] = assay: Antitumor activity against ip implanted P388 leukemia in mouse after ip administration of 40 mg/kg for 5 days expressed as increase in mean life span; assay type: functional; settings: 120 h, route intraperitoneal; procedure, shortened: as §2
# Mus musculus [15] = assay: Effect on ip implanted syngeneic B16 melanoma by ip administration for 9 days at 5 mg/kg was measured as increase in mean life span; settings: 216 h
# Mus musculus [16] = assay: Antitumor activity against ip implanted P388 leukemia in mouse after ip administration of 20 mg/kg for 5 days expressed as increase in mean life span; assay type: functional; settings: 120 h, route intraperitoneal; procedure, shortened: as §2
# Mus musculus [17] = assay: Antitumor activity against ip implanted L1210 leukemia in mouse after ip administration of 10 mg/kg for 5 days expressed as increase in mean life span; assay type: functional; settings: Mus musculus, L1210, ip, 120 h, route intraperitoneal; procedure, shortened: as §3
# Mus musculus [18] = assay: Effect on ip implanted sarcoma 180 by ip administration for 5 days at 40 mg/kg was measured as increase in mean life span; assay type: functional; settings: Sarcoma-180, ip, 120 h, route intraperitoneal; procedure, shortened: as §7
# Mus musculus [19] = assay: Antitumor activity against ip implanted P388 leukemia in mouse after ip administration of 10 mg/kg for 5 days expressed as increase in mean life span; assay type: functional; settings: 120 h, route intraperitoneal; procedure, shortened: as §2
# Mus musculus [20] = assay: Antitumor activity against ip implanted L1210 leukemia in mouse after ip administration of 40 mg/kg for 5 days expressed as increase in mean life span; assay type: functional; settings: 120 h, route intraperitoneal; procedure, shortened: as §3
# Mus musculus [21] = assay: Effect on ip implanted EAC by ip administration for 5 days at 10 mg/kg was measured as increase in mean life span; assay type: functional; settings: 120 h, route intraperitoneal; procedure, shortened: as §5
# Mus musculus [22] = assay: Antitumor activity against ip implanted L1210 leukemia in mouse after iv administration of 16 mg/kg for 5 days expressed as increase in mean life span; settings: 120 h
# Mus musculus [23] = assay: Effect on ip implanted sarcoma 180 by ip administration for 5 days at 20 mg/kg was measured as increase in mean life span; assay type: functional; settings: Sarcoma-180, ip, 120 h, route intraperitoneal; procedure, shortened: as §7
# Mus musculus [24] = assay: Antitumor activity against ip implanted P388 leukemia in mouse after iv administration of 8 mg/kg for 5 days expressed as increase in mean life span; settings: 120 h
# Mus musculus [25] = assay: Antitumor activity against ip implanted L1210 leukemia in mouse after ip administration of 20 mg/kg for 5 days expressed as increase in mean life span; assay type: functional; settings: 120 h, route intraperitoneal; procedure, shortened: as §3
# Mus musculus [26] = assay: Effect on ip implanted EAC by ip administration for 5 days at 40 mg/kg was measured as increase in mean life span; assay type: functional; settings: 120 h, route intraperitoneal; procedure, shortened: as §5
# Mus musculus [27] = assay: Number of survivors out of 6 ip implanted P388 leukemia in mouse after ip administration of 10 mg/kg after 80 days; assay type: functional; settings: route intraperitoneal
# Procedure, shortened: (§8)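 P388 leukemia, 10^6 ascitic cells implanted ip in female BDF1 mice. Drug in saline given ip for 5 consecutive days from 24 h after transplant. Groups of six per dose level. Survivors/total recorded at the 80-day end of observation; ILS % from treated/control mean survival time.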
# Mus musculus [28] = assay: Number of survivors out of 6 ip implanted L1210 leukemia mouse, tested after 80 days at 30 mg/kg; assay type: functional; settings: route intraperitoneal; procedure, shortened: as §6
# Mus musculus [29] = assay: Number of survivors out of 6 ip implanted L1210 leukemia in mouse after ip administration of 10 mg/kg after 80 days; assay type: functional; settings: route intraperitoneal; procedure, shortened: as §6
# Mus musculus [30] = assay: Antitumor activity against ip implanted L1210 leukemia in mouse after ip administration of 30 mg/kg for 5 days expressed as increase in mean life span; assay type: functional; settings: Mus musculus, L1210, ip, 120 h, route intraperitoneal; procedure, shortened: as §3
# Mus musculus [31] = assay: Antitumor activity against ip implanted P388 leukemia in mouse after ip administration of 1.25 mg/kg for 5 days expressed as increase in mean life span; assay type: functional; settings: 120 h, route intraperitoneal; procedure, shortened: as §2
# Mus musculus [32] = assay: Antitumor activity against ip implanted P388 leukemia in mouse after ip administration of 5 mg/kg for 5 days expressed as increase in mean life span; assay type: functional; settings: 120 h, route intraperitoneal; procedure, shortened: as §2
# Mus musculus [33] = assay: Number of survivors out of 6 ip implanted EAC leukemia mouse tested after 80 days at 40 mg/kg; assay type: functional; settings: route intraperitoneal; procedure, shortened: as §4
# Mus musculus [34] = assay: Inhibition of sc implanted syngeneic colon 38 carcinoma by ip administration at 30 mg/kg on 1, 3, 5, 7, 9 days measured as inhibition ratio; assay type: functional; settings: route intraperitoneal; procedure, shortened: as §1
# Mus musculus [35] = assay: Number of survivors out of 6 ip implanted P388 leukemia in mouse after ip administration of 20 mg/kg after 80 days; assay type: functional; settings: route intraperitoneal; procedure, shortened: as §8
# Mus musculus [36] = assay: Antitumor activity against ip implanted P388 leukemia in mouse after iv administration of 16 mg/kg for 5 days expressed as increase in mean life span; settings: 120 h
# Mus musculus [37] = assay: Number of survivors out of 6 ip implanted P388 leukemia in mouse after ip administration of 5 mg/kg after 80 days; assay type: functional; settings: route intraperitoneal; procedure, shortened: as §8
# Mus musculus [38] = assay: Antitumor activity against ip implanted L1210 leukemia in mouse after iv administration of 8 mg/kg for 5 days expressed as increase in mean life span; settings: 120 h
# Mus musculus [39] = assay: Antitumor activity against ip implanted L1210 leukemia in mouse after ip administration of 1.25 mg/kg for 5 days expressed as increase in mean life span; assay type: functional; settings: 120 h, route intraperitoneal; procedure, shortened: as §3
# Mus musculus [40] = assay: Effect on ip implanted syngeneic B16 melanoma by ip administration of 20 mg/kg for 9 days measured as increase in mean life span; settings: 216 h
# Mus musculus [41] = assay: Effect on ip implanted EAC by ip administration for 5 days at 20 mg/kg was measured as increase in mean life span; assay type: functional; settings: 120 h, route intraperitoneal; procedure, shortened: as §5
smiles,measurement,setting,value
CC(=O)[O-].Cc1c2cc[n+](C)cc2c(C)c2c1[nH]c1ccc(O)cc12 [ELLIPTINIUM ACETATE],T/C,Mus musculus [1],38%
same,ILS at 2.5 mg/kg,Mus musculus [2],35%
same,ILS at 5 mg/kg,Mus musculus [3],90%
same,ILS at 5 mg/kg,Mus musculus [4],48%
Cc1c2cc[n+]([C@@H]3O[C@H](CO)[C@H](O)[C@H]3O)cc2c(C)c2c1[nH]c1ccc(O)cc12.[Cl-],Cures,Mus musculus [5],2
same,ILS at 10 mg/kg,Mus musculus [6],64%
same,ILS at 2.5 mg/kg,Mus musculus [2],38%
same,Cures,Mus musculus [7],3
same,Cures,Mus musculus [8],2
same,ILS at 5 mg/kg,Mus musculus [9],125%
same,Cures,Mus musculus [10],1
same,T/C,Mus musculus [11],36%
same,ILS at 5 mg/kg,Mus musculus [4],73%
same,ILS at 10 mg/kg,Mus musculus [12],69%
same,Cures,Mus musculus [13],2
same,ILS at 40 mg/kg,Mus musculus [14],112%
same,ILS at 5 mg/kg,Mus musculus [15],42%
same,ILS at 20 mg/kg,Mus musculus [16],> 628%
same,ILS at 10 mg/kg,Mus musculus [17],> 272%
same,ILS at 40 mg/kg,Mus musculus [18],> 335%
same,ILS at 10 mg/kg,Mus musculus [19],> 376%
same,ILS at 40 mg/kg,Mus musculus [20],59%
same,ILS at 10 mg/kg,Mus musculus [21],> 318%
same,ILS at 16 mg/kg,Mus musculus [22],168%
same,ILS at 20 mg/kg,Mus musculus [23],> 318%
same,ILS at 8 mg/kg,Mus musculus [24],122%
same,ILS at 20 mg/kg,Mus musculus [25],> 244%
same,ILS at 40 mg/kg,Mus musculus [26],> 501%
same,Cures,Mus musculus [27],2
same,Cures,Mus musculus [28],4
same,Cures,Mus musculus [29],1
same,ILS at 30 mg/kg,Mus musculus [30],> 682%
same,ILS at 1.25 mg/kg,Mus musculus [31],110%
same,ILS at 5 mg/kg,Mus musculus [32],> 418%
same,Cures,Mus musculus [33],5
same,T/C,Mus musculus [34],2%
same,Cures,Mus musculus [35],5
same,ILS at 16 mg/kg,Mus musculus [36],> 417%
same,Cures,Mus musculus [37],3
same,ILS at 8 mg/kg,Mus musculus [38],102%
same,ILS at 1.25 mg/kg,Mus musculus [39],55%
same,ILS at 20 mg/kg,Mus musculus [40],52%
same,ILS at 20 mg/kg,Mus musculus [41],> 380%
